Screens as filed in PubChem BioAssay.
Rows were chosen to be rich in hits. Some 0.55% of all compounds tested hit in one or more screens of this group.
TRPN1 ag: zebrafish TRPN1 (NompC) channel agonism | AID 1424 | activation, % at 3 µM | HEK293 zebrafish TRPN1-YFP, Fluo-8 calcium fluorescence; 100% = response to 87 µM carbachol | actives 0.18% (n = 220,000);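 active = activation above its plate's cutoff, the mean activation of test wells on that plate plus 3 SD, cut at about 19% in these data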
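System: zebrafish TRPN1-YFP in HEK293 cells / Dosing: 3 µM single point / Timing: dye loading 1 h at 37 °C, then 30 min room temperature / Signal: Fluo-8 calcium fluorescence, excitation 470-495 nm, emission 515-575 nm / Read-out basis: percent activation from peak over basal fluorescence ratio, control-normalized / Control set: high carbachol 87 µM, low DMSO alone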
OXTR agonist: activates the human oxytocin receptor | P30559 | CHO-OTR cells, Fluo-8 calcium fluorescence; normalized: DMSO 0%, oxytocin 100% | activation, % at 3 µM | actives 0.32% (n = 320,000) | AID 2435;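 active = activation above the mean of all tested compounds plus 3 SD, cutoff set per screening run, cut at about 20% in these data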;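 also: peak over basal fluorescence ratio from a 100 s FLIPR kinetic read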
TRPML3 ag: agonists of human TRPML3 channel | HEK293 TRPML3-YFP, Fluo-8 calcium fluorescence; 100% = the carbachol control signal | activation, % at 3 µM | actives 0.29% (n = 220,000) | AID 1448;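 active = activation above its plate's cutoff, the mean activation of the plate's test wells plus 3 SD, cut at about 12% in these data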
Target sequence (Q8TDD5 whole entry, looked up): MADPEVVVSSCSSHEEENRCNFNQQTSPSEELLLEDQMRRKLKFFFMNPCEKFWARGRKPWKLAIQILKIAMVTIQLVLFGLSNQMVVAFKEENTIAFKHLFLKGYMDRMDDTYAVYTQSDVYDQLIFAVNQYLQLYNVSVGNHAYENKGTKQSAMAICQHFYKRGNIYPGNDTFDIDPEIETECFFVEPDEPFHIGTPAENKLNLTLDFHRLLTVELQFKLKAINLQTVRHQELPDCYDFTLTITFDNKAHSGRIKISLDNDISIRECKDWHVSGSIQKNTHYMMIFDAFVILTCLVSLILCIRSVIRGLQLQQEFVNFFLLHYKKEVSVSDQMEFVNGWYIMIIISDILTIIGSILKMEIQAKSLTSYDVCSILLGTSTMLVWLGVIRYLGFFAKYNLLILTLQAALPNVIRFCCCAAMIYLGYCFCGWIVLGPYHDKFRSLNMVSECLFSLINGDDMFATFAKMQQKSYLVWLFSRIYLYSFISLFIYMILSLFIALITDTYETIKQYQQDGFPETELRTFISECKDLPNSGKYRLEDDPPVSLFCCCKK
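Test system – HEK293 line with stable expression of human TRPML3-YFP channel · Control set – carbachol 87 µM final as high control (100%), DMSO as low control (0%) · Signal – Fluo-8 calcium dye fluorescence, ex 470-495, em 515-575 nm · Incubation – 1-h 37 °C dye load, 5-s basal, 120-s post-compound reads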
V1aR counter: counter-screen for oxytocin receptor agonists: human V1a receptor agonists; P37288; CHO-V1R cells, Fluo-8 calcium fluorescence, agonist mode; 0% DMSO, 100% 3 nM vasopressin; activation, % at 3 µM; actives 0.25% (n = 320,000);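 active = activation above the mean activation of all tested compounds plus 3 SD, per screening run, cut at about 20% in these data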;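 also: signal is peak over basal fluorescence ratio across a 100 second FLIPR read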
OXTR potentiate: human OXTR potentiation | P30559 | CHO-OTR cells, Fluo-8 calcium fluorescence, potentiator mode; 0% = oxytocin EC15, 100% = EC100 | activation, % at 3 µM | actives 0.061% (n = 320,000) | AID 2445;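 active = activation above that plate's cutoff, the mean activation of tested compounds plus 3 SD, cut at about 6.6% in these data, passing the limit was not always enough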
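System: human OTR in CHO cells / Also added: sub-maximal oxytocin, roughly EC15 / Control set: EC15 oxytocin low, 75 nM oxytocin high / Schedule: 6 min compound pre-incubation at room temperature, 100 s kinetic read / Compound: single-point 3.0 µM / Replication: singlicate / Technique: Fluo-8 calcium dye fluorescence / Read-out basis: % activation of max/min ratio relative to oxytocin controls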
TRPN1 ag 2: activates zebrafish TRPN1, counter-screen for TRPML3 agonists. actives 10% (n = 310). HEK293 zebrafish TRPN1-YFP, Fluo-8 calcium fluorescence; scaled: carbachol wells 100%, DMSO wells 0%. activation, % at 3 µM. AID 1525. shares compounds with TRPML3 ag;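 active = mean activation over replicates above a set limit taken from the earlier TRPN1 channel primary screen, cut at about 19% in these data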
TRPML3 confirm: confirmation of human TRPML3 channel agonists; actives 80% (n = 310); AID 1526; HEK293 TRPML3-YFP, Fluo-8 calcium fluorescence; 100% set by carbachol, 0% by DMSO; shares compounds with TRPML3 ag; activation, % at 3 µM;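 active = activation above a set limit derived from the earlier primary screen, cut at about 12% in these data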
OXTR agonist cf: confirmation of human oxytocin receptor agonists; activation, % at 3 µM; shares compounds with OXTR agonist; CHO-OTR cells, Fluo-8 calcium fluorescence, agonist; actives 20% (n = 390); AID 434963;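 active = mean activation above about 20% derived from the earlier single-dose screen, limit read from the data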;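 also: peak over minimum fluorescence ratio per well during a 100 second FLIPR read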
V1R ag counter 3x: activates V1a receptor in oxytocin agonist counter-screen; shares compounds with OXTR agonist; CHO-V1R cells, Fluo-8 calcium fluorescence; activation, % at 3 µM; actives 10% (n = 390); AID 434991;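 active = mean activation over triplicate exceeds the hit threshold set in the earlier primary screen, cut at about 20% in these data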;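 also: peak over basal fluorescence ratio within a 100 second read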
OXTR pot cf: human OXTR potentiation, confirmation | CHO-OTR cells, Fluo-8 calcium fluorescence; scaled from low-dose to maximal oxytocin | shares compounds with OXTR potentiate | 180 tested, under 10 active | activation, % at 3 µM;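 active = mean percent activation over triplicates above a cutoff set from solvent-only control plates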;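 also: compounds tested in the presence of an EC15 dose of oxytocin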
V1aR agonist cf: confirmation of human vasopressin V1a receptor agonists. shares compounds with V1aR counter. activation, % at 3 µM. actives 20% (n = 180). AID 434964. CHO-V1R cells, Fluo-8 calcium fluorescence, agonist;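 active = average activation exceeds primary screen hit cutoff, cut at about 21% in these data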;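 also: peak over basal fluorescence ratio during a 100 s FLIPR read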
OXTR counter: counter-screen for V1a receptor agonists: oxytocin receptor agonists. AID 434969. actives 10% (n = 180). activation, % at 3 µM. shares compounds with V1aR counter. CHO-OTR cells, Fluo-8 calcium fluorescence, agonist;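 active = mean activation over three repeats above the cutoff from the earlier oxytocin receptor agonist screen, cut at about 20% in these data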;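 also: peak over minimum fluorescence ratio within a 100 second FLIPR read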
Of the large screens only hits and unclear results are named; the others gave an inactive call (follow-up assays come after a bar, where shown).

CCOc1ccc(NC(=O)c2c(O)[nH]c(=O)[nH]c2=O)cc1	none (no result: TRPN1 ag, TRPML3 ag)
CN(C)c1ccc(/C=C/[N+](=O)[O-])cc1	V1aR counter 29 | V1aR agonist cf 38 | OXTR counter 24
COC(=O)CC1=C(C(=O)OC)C2(C(=O)Nc3c(C)cccc32)C(C#N)=C(N)O1 (configuration not stated)	none
CC(=O)O[C@H]1C[C@@H]2CC[C@@H]3[C@H](CC[C@]4(C)C(=O)CC[C@@H]34)[C@@]2(C)C[C@@H]1OC(C)=O	none (no result: TRPN1 ag, TRPML3 ag)
CN1/C(=C\C=C\C2=[N+](C)c3ccc4ccccc4c3C2(C)C)C(C)(C)c2ccccc21	TRPN1 ag 24, OXTR agonist 81, TRPML3 ag 29, V1aR counter 59
CC1(C)CSC(=NCc2ccccc2)N1	TRPN1 ag 61, TRPML3 ag 58
CC(C)=CCN1CC[C@@]2(C)c3cc(O)ccc3C[C@@H]1C2C (some centres not stated)	none (no result: TRPN1 ag, TRPML3 ag)
CCCCn1c(=O)c(C(=O)NCc2ccccc2Cl)c(O)c2ccccc21	OXTR agonist 38 (no result: TRPN1 ag, TRPML3 ag) | OXTR agonist cf inactive | V1R ag counter 3x inactive
CCCCCn1c(=O)c(C(=O)Nc2ccccc2C)c(O)c2ccccc21	none (no result: TRPN1 ag, TRPML3 ag)
O=C1CCCN1CC#CCN1CCCC1	TRPML3 ag 27 | TRPN1 ag 2 inactive | TRPML3 confirm 35
CCCCCCn1c(=O)c(C(=O)Nc2ncccc2C)c(O)c2ccccc21	OXTR agonist 38, V1aR counter 46 (no result: TRPN1 ag, TRPML3 ag)
CCOC(=O)[C@]1(C#N)[C@@H]2C=CC(C(C)=O)=CN2[C@@H](C(N)=O)[C@@H]1c1ccsc1	none
O=C(COc1ccc2ccccc2c1)N1CCN(Cc2c[nH]c3ccccc23)CC1	OXTR agonist 24 | OXTR agonist cf inactive | V1R ag counter 3x inactive
O=C(CN1CCN(C(=O)COc2cccc(F)c2)CC1)Nc1ccc(Cl)c(C(F)(F)F)c1	none (no result: TRPN1 ag, TRPML3 ag)
CN(C)C1C(=O)C(C(N)=O)=C(O)C2(O)C(=O)C3=C(O)c4c(O)cccc4C(C)(O)C3C(O)C12 (configuration not stated)	none (no result: TRPN1 ag, TRPML3 ag)
O=C1NC(=O)N(c2ccc(Cl)cc2)C(=O)/C1=C\c1ccc(Sc2nc3ccccc3[nH]2)o1	TRPN1 ag 22, OXTR agonist 29, TRPML3 ag 12, V1aR counter 36
O=C1CC2OCC=C3CN4CCC56c7cc([N+](=O)[O-])ccc7N1C5C2C3CC46 (configuration not stated)	none
CCOc1cc2c(cc1OCC)-n1cccc1C(c1ccc(F)c(OC)c1)NC2 (configuration not stated)	OXTR agonist 22 (no result: TRPN1 ag, TRPML3 ag) | OXTR agonist cf inactive | V1R ag counter 3x inactive
CCOC(=O)c1ccc(NC(=O)c2c(O)[nH]c(=O)[nH]c2=O)cc1	TRPN1 ag 308, TRPML3 ag 247
O=C(/C=C/c1ccc(Br)cc1)NC(=S)N1C[C@H]2C[C@H](C1)c1cccc(=O)n1C2	none (no result: TRPN1 ag, TRPML3 ag)
Cc1nc2cc(C(F)(F)F)ccc2n1C1CCN(Cc2nnnn2Cc2ccc3c(c2)OCO3)CC1	none
COC(=O)CCCNC(=O)CN1CC(c2ccccc2)CC1=O (configuration not stated)	none
COc1ccc(C(c2c(O)c3ccccc3oc2=O)c2c(C)n(C)n(-c3ccccc3)c2=O)cc1 (configuration not stated)	OXTR potentiate 12 | OXTR pot cf inactive
COC(=O)C1=C(c2ccc(Cl)c(C(F)(F)F)c2)C[C@@H]2CC[C@H]1N2C(=O)NCCOc1ccccc1	none (no result: TRPN1 ag, TRPML3 ag)
O=c1[nH]oc2c1CCNC2	none (no result: TRPN1 ag, TRPML3 ag)
CC1(C)OC(c2ccccc2)=C/C(=C/C=C2C(=O)NC(=O)NC2=O)O1	TRPN1 ag 46, TRPML3 ag 24, V1aR counter 22 | V1aR agonist cf 37 | OXTR counter 25
O=C1/C(=C\c2ccccc2)C2OCC=C3CN4CCC56c7ccccc7N1C5C2C3CC46 (configuration not stated)	OXTR agonist 20
CNc1ccc2oc(C[C@H]3O[C@@]4(CC[C@H]3C)O[C@H]([C@H](C)C(=O)c3ccc[nH]3)[C@H](C)C[C@H]4C)nc2c1C(=O)O	OXTR agonist 75 (no result: TRPN1 ag, TRPML3 ag) | OXTR agonist cf 122 | V1R ag counter 3x 134
FC(F)(F)c1cccc(C2NCc3ccccc3-n3cccc32)c1 (configuration not stated)	none (no result: TRPN1 ag, TRPML3 ag)
Cc1nc2cc(C(F)(F)F)ccc2n1C1CCN(Cc2nnnn2Cc2cccs2)CC1	OXTR agonist 33, V1aR counter 37
CN1CCN(c2ccc([N+](=O)[O-])c3no[n+]([O-])c23)CC1	V1aR counter 28 | V1aR agonist cf inactive | OXTR counter inactive
O=C1NC(=O)N(Cc2ccc(F)cc2)C(=O)/C1=C\c1ccoc1	OXTR agonist 31, V1aR counter 29
O=C(OC1CC2CCC(N2)C1C(=O)O)c1ccccc1 (configuration not stated)	none (no result: TRPN1 ag, TRPML3 ag)
CN1CCN(c2ccc(S(C)(=O)=O)cc2[N+](=O)[O-])CC1	none
O=C(COc1ccc(Br)cc1)N1CCN(Cc2c[nH]c3ccccc23)CC1	none
Oc1ccc(C2NCc3ccccc3-n3cccc32)cc1Cl (configuration not stated)	OXTR agonist 28 | OXTR agonist cf inactive | V1R ag counter 3x inactive
CCCCn1c(=O)c(C(=O)Nc2ncccc2C)c(O)c2ccccc21	OXTR agonist 36, V1aR counter 39 (no result: TRPN1 ag, TRPML3 ag)
CN1/C(=C\C=C2C(=O)NC(=O)NC2=O)C(C)(C)c2ccccc21	TRPN1 ag 42, OXTR agonist 25, TRPML3 ag 17, V1aR counter 32
C/C=C1/C[C@@H](C)[C@](O)(CO)C(=O)OCC2=CCN3CC[C@@H](OC1=O)[C@@H]23	none (no result: TRPN1 ag, TRPML3 ag)
Cc1cccc(C#N)c1	none (no result: TRPN1 ag, TRPML3 ag)
